Test results: ChEMBL document CHEMBL4689842, “EUbOPEN Chemogenomics Library wave 1” (2021)
Where “and” joins values, the source holds several entries; their conditions need not be identical. Identical values can stand only once.

Test system: U2OS
Assay: Multiplex assay against U2OS
Assay type: toxicity, cell-based
Conditions: human, 10 µM, compound concentration 10 uM
How it was run: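 Live cells carried four stains from seeding: Hoechst33342, BioTracker Green Microtubule Cytoskeleton Dye, MitoTracker Red and Annexin V Alexa Fluor 680. They were imaged on a CQ1 microscope at 37°C and 5% CO2 after compound addition. Using CellPathfinder machine-learning gating, cells were split into Hoechst high-intensity objects or normal cells, normal cells into healthy, pyknosed or fragmented nuclei, and pyknosed cells into mitotic or apoptotic; tubulin, mitochondrial-mass and membrane-permeability phenotypes are per cents of healthy-nucleus cells.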

SMILES: Cn1c(-c2csc(C3CCN(CC4=NC5N=CC=CC5N4)CC3)n2)nc2ccccc21 (stereo unspecified) [BAY-070]
- Population Fragmented Nuclei (%) (12 h, replicate 1): 2% and 3%
- Population Healthy Nuclei (%) (12 h, replicate 1): 90%
- Population Hoechst High Intensity Objects (%) (12 h, replicate 1): 5% and 3%
- Population Membrane Permeable-Phenotype (%) (12 h, replicate 1): 6%
- Population Mitochondria Different-Phenotype (%) (12 h, replicate 1): 10%
- Population Mitotic Cells (%) (12 h, replicate 1): 91% and 70%
- Population Normal (%) (12 h, replicate 1): 94% and 96%
- Population Pyknosed Nuclei (%) (12 h, replicate 1): 6% and 11%
- Population Tubulin-Different-Phenotype (%) (12 h, replicate 1): 22% and 8%
- Total Cell Count (12 h, replicate 1): 183 and 214
- Population Fragmented Nuclei (%) (12 h, replicate 2): 13% and 7%
- Population Healthy Nuclei (%) (12 h, replicate 2): 84% and 89%
- Population Hoechst High Intensity Objects (%) (12 h, replicate 2): 12% and 13%
- Population Membrane Permeable-Phenotype (%) (12 h, replicate 2): 19% and 8%
- Population Mitochondria Different-Phenotype (%) (12 h, replicate 2): 21% and 25%
- Population Mitotic Cells (%) (12 h, replicate 2): 100% and 66%
- Population Normal (%) (12 h, replicate 2): 87% and 86%
- Population Pyknosed Nuclei (%) (12 h, replicate 2): 2%
- Population Tubulin-Different-Phenotype (%) (12 h, replicate 2): 19% and 34%
- Total Cell Count (12 h, replicate 2): 96 and 145
- Population Apoptotic (%) (24 h, replicate 1): 50% and 40%
- Population Fragmented Nuclei (%) (24 h, replicate 1): 5% and 3%
- Population Healthy Nuclei (%) (24 h, replicate 1): 88% and 92%
- Population Hoechst High Intensity Objects (%) (24 h, replicate 1): 3% and 2%
- Population Membrane Permeable-Phenotype (%) (24 h, replicate 1): 10%
- Population Mitochondria Different-Phenotype (%) (24 h, replicate 1): 17% and 14%
- Population Mitotic Cells (%) (24 h, replicate 1): 50% and 60%
- Population Normal (%) (24 h, replicate 1): 96% and 97%
- Population Pyknosed Nuclei (%) (24 h, replicate 1): 6% and 3%
- Population Tubulin-Different-Phenotype (%) (24 h, replicate 1): 15% and 30%
- Total Cell Count (24 h, replicate 1): 265 and 259
- Population Apoptotic (%) (24 h, replicate 2): 20% and 33%
- Population Fragmented Nuclei (%) (24 h, replicate 2): 7% and 6%
- Population Healthy Nuclei (%) (24 h, replicate 2): 87% and 84%
- Population Hoechst High Intensity Objects (%) (24 h, replicate 2): 12%
- Population Mitochondria Different-Phenotype (%) (24 h, replicate 2): 25% and 27%
- Population Mitotic Cells (%) (24 h, replicate 2): 80% and 66%
- Population Normal (%) (24 h, replicate 2): 87%
- Population Pyknosed Nuclei (%) (24 h, replicate 2): 5% and 8%
- Population Tubulin-Different-Phenotype (%) (24 h, replicate 2): 19% and 39%
- Total Cell Count (24 h, replicate 2): 108 and 180
